Laboratory results as given in ChEMBL document CHEMBL4513216, “Probing the Open Global Health Chemical Diversity Library for Multistage-Active Starting Points for Next-Generation Antimalarials” (ACS Infect Dis, 2020).

test: Toxicity liver stage against HepG2, at 10uM; assay type: cell-based; set-up: test concentration 10 uM, cell line HepG2-A16-CD81EGFP; conditions: human, HepG2-A16-CD81EGFP cells; read-out: INHIBITION
In short: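 Uninfected HepG2-A16-CD81EGFP cells, 3 × 10^3 per well, 1536-well, plated on prespotted compound at 10 μM final, parasite-free screening media added to match infected plates; puromycin 10 μM positive, DMSO 0.5% negative; run in parallel with 48 h PbLuc assay at 37 °C, 5% CO2; viability by CellTiter-Glo luminescence, normalized to controls.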

Point of comparison: `COc1ccnc(N2CCN(C(=O)c3csnn3)CC2)n1`, cytotoxicity at 10 µM -0.581%. Against it:
- CC(C)Oc1cccc(C(=O)C2CCCN(C(=O)c3ccccn3)C2)c1 (stereo not drawn) — lower, -7.67%
- Cc1noc([C@@H]2C[C@H](NC(=O)Nc3ccccc3)CN2C)n1 — lower, -1.89%
- Cn1ccc2c(C(=O)N3CC[C@@]4(O)CCCC[C@H]4C3)cccc21 — lower, -42.9%
- COc1ccc(C)cc1-c1csc(N)c1C#N — lower, -5.18%
- O=C(CCc1nc2cccnc2[nH]1)Nc1cccnc1 — higher, 2.92%
- OC(CN1CCOCC1)c1ccc(Br)cc1 (stereo not drawn) — lower, -6.58%
- Cc1nn(C)cc1-c1cc(C(F)F)nc2sc(C(N)=O)c(N)c12 — higher, 2.6%
- CCCN1CCC(NC(=O)c2csc(C)c2-c2ccc(C)cc2)CC1 — lower, -4.14%
- CCCc1noc(C2CCCCN2C(=O)CCc2cnn(C)c2)n1 (stereo not drawn) — lower, -1.89%
- CCOC(=O)C1CCCN(c2nccc(-n3nc(C)cc3C)n2)C1 (stereo not drawn) — lower, -11%
- CCn1ncc(CN(C)C(=O)c2cc(C(F)(F)F)n(C)n2)c1C — higher, 3.87%
- Clc1cccc(-n2cnnn2)c1N1CCOCC1 — higher, 9.43%
- CCOCc1cccc(S(=O)(=O)N2CCSCC2)c1 — higher, 1.26%
- COc1ccc(CC(=O)N2CCN(Cc3ccco3)C[C@@H]2C)cc1 — higher, 1.42%
- CC(C)N1CCN(C)CC(Cc2cc(N(C)C)ncn2)C1 (stereo not drawn) — higher, 9.25%
- CC[C@H](Cn1ncc2ccccc2c1=O)NC(=O)c1cnc(C)cn1 — higher, 5.98%
- CC(=O)N1CCCC1c1nc(N(C)C)ncc1-c1ccccc1 (stereo not drawn) — higher, 6.12%
- CCn1ccc2ccnc(CC3CN(C(=O)c4cnco4)C3)c21 — lower, -6.61%
- CN(C)c1nccc(C2CN(C(=O)CO)C2)n1 — lower, -10.6%
- CC(=O)N1CCC(Cc2cnc(-c3c(C)n[nH]c3C)cn2)CC1 — lower, -21.7%
- Cc1noc(C)c1-c1cncc(C2CCCN2Cc2ncccc2F)n1 (stereo not drawn) — higher, 7.84%
- CNC(=O)C1(c2cnccn2)CCCN1C(=O)c1cccc(F)c1 (stereo not drawn) — lower, -29.6%
- O=C(CCNc1ccc(Cl)cn1)NCc1ccncc1 — lower, -2.31%
- O=C(Cc1ccc(F)cc1)NCc1ccc(C(=O)O)o1 — lower, -8.06%
- COC(=O)C(NC(=O)c1ccc(NC2CC2)nc1)c1ccccc1 (stereo not drawn) — lower, -9.88%
- COC1CCN(C(=O)c2ccc3ncsc3c2)CC1 — lower, -10.3%
- NC(=O)CS(=O)(=O)Cc1ccc(F)cc1 — lower, -3.71%
- COc1ccc(CN(C(=O)C2CCOCC2)c2ccncc2)cc1 — higher, 8.5%
- Cn1cnnc1CNC(=O)CCCOc1ccccc1Cl — higher, 3.28%
- CC(C(=O)NCC(C)(C)c1ccc2c(c1)OCCO2)n1cncn1 (stereo not drawn) — higher, 13.8%
- CNC(=O)c1cc(NC(=O)Nc2cnn(CC(C)C)c2)ccc1F — lower, -3.79%
- CC(=O)NCc1ccc(C(=O)N2CCCc3c(F)ccc(C)c32)o1 — lower, -0.883%
- COCC(C)NC(=O)N(C)Cc1cc(C)on1 (stereo not drawn) — higher, 6.27%
- O=S(=O)(NCCc1cn2ccccc2n1)N1CCOCC1 — lower, -3.98%
- COc1ccc(CCNC(=O)c2ccc(=O)n(C)c2)c(Cl)c1 — lower, -10.3%
- CC(C)n1ccc(C(=O)OCC2CC(=O)N(Cc3ccccc3)C2)n1 (stereo not drawn) — higher, 0.379%
- c1csc(-c2cc(CN3CCN(c4cnccn4)CC3)no2)c1 — higher, -0.523%
- CN(C)CCNC(=O)Cc1cccc(I)c1 — lower, -3.23%
- Cc1cc(C(=O)NCC(c2ccccc2Cl)N2CCOCC2)on1 (stereo not drawn) — higher, 2.62%
- COCCOCC(=O)N1CCc2cc(Cl)cc(Cl)c2C1 — higher, 1.4%
- N#Cc1ccc(F)c(CNC(=O)NC(CO)c2ccccc2)c1 (stereo not drawn) — higher, 4.16%
- CCc1nnc(C2Cc3ccccc3CN2Cc2ncc(Cl)n2C)o1 (stereo not drawn) — higher, 12.5%
- Cc1nn(C)c(C)c1CC(=O)NCc1cccnc1N1CCOCC1 — lower, -139%
- O=C(CN1CCCC1CC(=O)c1ccccc1)NCc1ccccn1 (stereo not drawn) — higher, 1.39%
- CN(C)C(=O)C1CCCN1c1ccnc2ccsc12 (stereo not drawn) — lower, -16.8%
- Cc1cc(CN(C)Cc2ncc(-c3cccs3)o2)no1 — higher, 11%
- COc1cc(F)ccc1N1CCN(Cc2nnc(C3CC3)o2)CC1 — higher, 14.8%
- Cc1noc(CCNS(=O)(=O)N2CCCC2c2ccc(C)o2)n1 (stereo not drawn) — lower, -10%
- Cn1cc(C2CCCN2CCCn2c(=O)oc3ccccc32)cn1 (stereo not drawn) — higher, 5.63%
- Cn1cc(CNc2cnn(CCO)c2)c(-c2ccncc2)n1 — higher, 1.56%
- CC(Nc1cccc(Oc2ccc(C#N)cn2)c1)C(=O)NC1CC1 (stereo not drawn) — higher, 12.8%
- Cc1cc(CNC(=O)c2ccc(F)c(COCC3CC3)c2)no1 — higher, -0.429%
- O=C(NCCc1csc(N2CCCC2)n1)N(C1CCCC1)C1CC1 — higher, 10.8%
- O=C(CN1CCCC1Cn1cccn1)NC1CCOCC1 (stereo not drawn) — lower, -23.2%
- O=C(COc1cccc2c1CCC2=O)NCc1ccccc1F — lower, -5.33%
- O=C(CCNC(=O)c1ccccc1N1CCOCC1)NC1CCCC1 — lower, -17.8%
- COc1cccc(N2CCN(C(=O)C(O)CC(C)C)CC2=O)c1 (stereo not drawn) — lower, -14.7%
- CC(=O)NC1CCN(c2cc(C3CCNCC3)nc(C)n2)C1 (stereo not drawn) — lower, -1.92%
- Cc1nonc1C1CCCN1C(=O)c1cc2n(n1)CCCN(C(C)C)C2 (stereo not drawn) — lower, -10%
- Cc1cc(C(=O)N2CC[C@@]3(O)CCN(C(=O)N4CCCC4)C[C@H]3C2)no1 — lower, -6.74%
- CC[C@H]1CN(C(=O)c2cnc(N3CCN(C)CC3)nc2C)CC[C@@]1(C)O — lower, -4.15%
- CCN(C)S(=O)(=O)NCC1CCCN(Cc2ccccc2F)C1 (stereo not drawn) — lower, -1.22%
- CCN1CC(C(=O)N2CC(Oc3ccccc3Cl)C2)CCC1=O (stereo not drawn) — lower, -8.62%
- CN1CCC(C)(CN(C)C(=O)c2ccc(CCC(C)(C)O)cc2)C1 (stereo not drawn) — lower, -11.2%
- CCc1cc(C(=O)NCC2CCN(Cc3cccc(C)n3)C2)on1 (stereo not drawn) — higher, 7.69%
- CC(=O)c1cc(CN2C[C@@H](CN3CCCC3)[C@@H](CO)C2)n(C)c1 — higher, 4.92%
- COc1ccc(-c2ccc(C(=O)N3CCOCC3CC(=O)O)o2)cc1 (stereo not drawn) — higher, 1.79%
- CCc1cc(C(=O)N2CC[C@@H](c3ccc4ccccc4c3)[C@H](O)C2)[nH]n1 — higher, 3.46%
- CC(C)SCCNC(=O)c1cccc2ccnn12 — lower, -51.6%
- COc1cccc(OCC2CCCN(Cc3ccncc3)C2)c1 (stereo not drawn) — lower, -7.66%
- CSCc1noc(CN2CC(Cc3ccccc3)CC2=O)n1 (stereo not drawn) — higher, -0.404%
- O=C1OC2(CCNCC2)CN1CC(=O)N1CCCC1c1nccs1 (stereo not drawn) — lower, -4.92%
- CN(C)C(=O)C1(Oc2ccc(Cl)cc2)CCNCC1 — higher, 13.7%
- CC(C)N1CCC(C(=O)N(C)C(C)c2ccon2)CC1 (stereo not drawn) — higher, 5.16%
- COc1cccc(C(=O)N2CCC3(CCC(=O)N(C(C)C)C3)CC2)c1C — lower, -3.21%
- CSCCCN1CCN(c2ccc(Cl)cn2)CC1 — lower, -5.52%
- COCC[C@]1(O)CCN(C(=O)CCn2c(C)cccc2=O)C[C@H]1C — higher, 3.28%
- COc1cccc(S(=O)(=O)NC(=O)COC2CCCCC2)c1 — higher, -0.502%
- CCN(C(C)=O)c1nc(CN2CCCCC2Cn2cncn2)cs1 (stereo not drawn) — lower, -5.4%
- CCn1cc(CN2CCCN(C(=O)CCc3nccs3)CC2)cn1 — lower, -2.53%
- CCOc1ccc(Cl)c(C(=O)N2CCN(c3ncccn3)CC2)n1 — lower, -1.9%
- CC(=O)N1CCN(Cc2ccc(OCc3nccn3C)cc2)CC1 — lower, -2.68%
- Cn1cnnc1C1CCCN(C(=O)NCc2ccccn2)C1 (stereo not drawn) — higher, 2.83%
- O=C(NCCn1ccnc1)c1ccn(-c2ccccc2)n1 — higher, 0.449%
- CCOCC1CCCN(C(=O)NCc2ccc(-c3ccn[nH]3)cc2)C1 (stereo not drawn) — lower, -3.25%
- CSC(C)C(=O)N1CCCN(c2ncccc2C#N)CC1 (stereo not drawn) — lower, -1.2%
- Cc1ncc2c(n1)CN(CC(=O)Nc1nccs1)CC2 — lower, -0.586%
- O=C(c1csc(C2CC2)n1)N1CCCC1Cn1cccn1 (stereo not drawn) — lower, -5.53%
- CCNc1cc2c(nn1)CCN(C(=O)CCc1c(C)noc1C)C2 — lower, -2.47%
- Cc1nn(C)c(C)c1C1CCCN1C(=O)c1ccc2nnc(C)n2c1 (stereo not drawn) — lower, -12.2%
- CC(C)CC(C)N(C)C(=O)c1nc(S(C)(=O)=O)n2ccccc12 (stereo not drawn) — lower, -9.24%
- CS(=O)(=O)c1cccc(C(=O)N2CCCC(n3cccn3)C2)c1 (stereo not drawn) — lower, -8.77%
- Cc1ncncc1C(=O)N1CCCC1c1c(C)nn(C)c1Cl (stereo not drawn) — lower, -12.2%
- CC(C)C(C)NC(=O)Nc1ccc(F)c(C(N)=O)c1 (stereo not drawn) — lower, -6.54%
- CCc1nc(CN2CCCC(NCc3nnc(C4CC4)n3C)C2)no1 (stereo not drawn) — lower, -2.97%
- O=C(Nc1ccccc1OCC1CCCCO1)c1ccc(O)nc1 (stereo not drawn) — higher, 5.41%
- CCCOCC(=O)N1CCCN(Cc2csc(CC)n2)CC1 — higher, 3.78%
- Cc1nc(CN(C)C2CCN(CC(=O)NC3CCOCC3)C2)no1 (stereo not drawn) — lower, -7.15%
- CCCc1ccc(OCCNCc2ccco2)c(OC)c1 — lower, -2.04%
- CCOCC1CN(C(=O)c2ccncn2)Cc2cnn(C)c21 (stereo not drawn) — lower, -143%
- Cc1nnc(N2CCCC3(CN(Cc4ccc(C)s4)CCO3)C2)o1 (stereo not drawn) — lower, -14.6%
- CCS(=O)(=O)N1CCC2(CN(c3ccsc3)C(=O)CN2C)C1 (stereo not drawn) — higher, 7.31%
- COCCO[C@H]1CCN(C(=O)c2cccnc2)[C@H]1Cc1cnn(C)c1 — higher, 4%
- Cc1occc1C(=O)N1CCC2(CCN(Cc3nccs3)C2)CC1 — lower, -12.5%
- O=C(c1ccco1)N1C[C@H]2CCCN(Cc3nccs3)[C@H]2C1 — higher, 2.32%
- CC(C)c1nn(C)c(Cl)c1CNCc1ccc2c(c1)OCCO2 — lower, -1.64%
- CCOCC1CN(Cc2csc(C)n2)Cc2nccn2C1 (stereo not drawn) — higher, 5.98%
- Cn1nnc2c1C(COCc1ccccn1)CN(C(=O)c1ccsc1)C2 (stereo not drawn) — higher, 13.6%
- O=C(CC1CC1)NC[C@]12COC[C@H]1CN(c1ncc(F)cn1)C2 — lower, -141%
- Fc1cnc(N2CCCC3(CN(Cc4ccncc4)CCO3)C2)nc1 (stereo not drawn) — higher, 3.34%
- O=C(NCCc1ccccc1)C1CCC(Cn2cnnn2)CC1 (stereo not drawn) — higher, 2.01%
- O=C(c1cccnc1-c1ccoc1)N1C[C@@H]2CC[C@H]1C2 — higher, 6.3%
